Measured values published in ChEMBL document CHEMBL1914346, “Discovery and synthesis of novel substituted benzocoumarins as orally active lipid modulating agents” (Bioorg Med Chem Lett, 2011).

Tests used:
[1] = system: Syrian golden hamster; experiment: Antidyslipidemic activity in high fat diet-fed dyslipidemic syrian golden hamster model assessed as decrease in serum triglyceride level at 10 mg/kg, po administered once daily for 7 days relative to vehicle treated control; format: functional, Mesocricetus auratus; set-up: scale not given: the % may be the effect or the level left
In short: (§1)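 Male Golden Syrian hamsters, 12 weeks old, 110 ± 10 g, eight per group, fed high-fat diet plus fructose daily on days 1–10. Oral dosing once daily on days 4–10 in 0.1% gum acacia; HFD-fed vehicle animals served as controls. After the last dose, retro-orbital blood was taken into EDTA and plasma lipids were measured enzymatically on an autoanalyzer. Results are % change versus HFD controls; t-test/ANOVA, p<0.05.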

[2] = system: Syrian golden hamster; experiment: Antidyslipidemic activity in high fat diet-fed dyslipidemic syrian golden hamster model assessed as increase in serum HDL level at 10 mg/kg, po administered once daily for 7 days relative to vehicle treated control; format: functional, Mesocricetus auratus; in short: as §1
[3] = system: Syrian golden hamster; experiment: Antidyslipidemic activity in high fat diet-fed dyslipidemic syrian golden hamster model assessed as increase in serum ratio of serum HDL/total cholesterol level at 10 mg/kg, po administered once daily for 7 days relative to vehicle treated control; format: functional, Mesocricetus auratus; in short: as §1
[4] = system: Syrian golden hamster; experiment: Antidyslipidemic activity in high fat diet-fed dyslipidemic syrian golden hamster model assessed as decrease in serum LDL level at 10 mg/kg, po administered once daily for 7 days relative to vehicle treated control; format: functional, Mesocricetus auratus; set-up: scale not given: the % may be the effect or the level left; in short: as §1
[5] = system: Syrian golden hamster; experiment: Antidyslipidemic activity in high fat diet-fed dyslipidemic syrian golden hamster model assessed as decrease in serum total cholesterol level at 10 mg/kg, po administered once daily for 7 days relative to vehicle treated control; format: functional, Mesocricetus auratus; set-up: scale not given: the % may be the effect or the level left; in short: as §1
[6] = Antioxidant activity assessed as trolox equivalent by TEAC assay; format: functional
[7] = system: Syrian golden hamster; experiment: Toxicity in syrian golden hamster; format: organism-based, Mesocricetus auratus; settings: in vivo
In short: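 HFD-fed male Golden Syrian hamsters, eight per group, dosed orally at 10 mg/kg once daily for 7 days in 0.1% gum acacia. Body weight was recorded daily and food intake was monitored, then compared with HFD vehicle controls.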

[8] = system: Syrian golden hamster; experiment: Antidyslipidemic activity in high fat diet-fed dyslipidemic syrian golden hamster model assessed as decrease in serum triglyceride level at 5 mg/kg relative to vehicle treated control; format: functional, Mesocricetus auratus; set-up: scale not given: the % may be the effect or the level left
In short: (§2)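 Dose-response run on a separate set of high-fat/fructose-fed male Golden Syrian hamsters given oral doses of 2.5, 5, 10 and 25 mg/kg. Plasma TC, TG, HDL-C and LDL-C were measured by standard enzymatic methods on a clinical autoanalyzer. HDL/TC ratio was calculated. Results are % change relative to HFD-fed vehicle (gum acacia) controls.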

[9] = system: Syrian golden hamster; experiment: Antidyslipidemic activity in high fat diet-fed dyslipidemic syrian golden hamster model assessed as decrease in serum triglyceride level at 25 mg/kg relative to vehicle treated control; format: functional, Mesocricetus auratus; set-up: scale not given: the % may be the effect or the level left; in short: as §2
[10] = system: Syrian golden hamster; experiment: Antidyslipidemic activity in high fat diet-fed dyslipidemic syrian golden hamster model assessed as decrease in serum total cholesterol level at 10 mg/kg relative to vehicle treated control; format: functional, Mesocricetus auratus; set-up: scale not given: the % may be the effect or the level left; in short: as §2
[11] = system: Syrian golden hamster; experiment: Antidyslipidemic activity in high fat diet-fed dyslipidemic syrian golden hamster model assessed as decrease in serum LDL level at 5 mg/kg relative to vehicle treated control; format: functional, Mesocricetus auratus; set-up: scale not given: the % may be the effect or the level left; in short: as §2
[12] = system: Syrian golden hamster; experiment: Antidyslipidemic activity in high fat diet-fed dyslipidemic syrian golden hamster model assessed as decrease in serum LDL level at 2.5 mg/kg relative to vehicle treated control; format: functional, Mesocricetus auratus; set-up: scale not given: the % may be the effect or the level left; in short: as §2
[13] = system: Syrian golden hamster; experiment: Antidyslipidemic activity in high fat diet-fed dyslipidemic syrian golden hamster model assessed as decrease in serum LDL level at 10 mg/kg relative to vehicle treated control; format: functional, Mesocricetus auratus; set-up: scale not given: the % may be the effect or the level left; in short: as §2
[14] = target: T1, 3-hydroxy-3-methylglutaryl-coenzyme A reductase (Homo sapiens) (UniProt P04035); experiment: Inhibition of HMG-CoA reductase using HMG-CoA as substrate at 100 uM
T1 sequence (whole entry): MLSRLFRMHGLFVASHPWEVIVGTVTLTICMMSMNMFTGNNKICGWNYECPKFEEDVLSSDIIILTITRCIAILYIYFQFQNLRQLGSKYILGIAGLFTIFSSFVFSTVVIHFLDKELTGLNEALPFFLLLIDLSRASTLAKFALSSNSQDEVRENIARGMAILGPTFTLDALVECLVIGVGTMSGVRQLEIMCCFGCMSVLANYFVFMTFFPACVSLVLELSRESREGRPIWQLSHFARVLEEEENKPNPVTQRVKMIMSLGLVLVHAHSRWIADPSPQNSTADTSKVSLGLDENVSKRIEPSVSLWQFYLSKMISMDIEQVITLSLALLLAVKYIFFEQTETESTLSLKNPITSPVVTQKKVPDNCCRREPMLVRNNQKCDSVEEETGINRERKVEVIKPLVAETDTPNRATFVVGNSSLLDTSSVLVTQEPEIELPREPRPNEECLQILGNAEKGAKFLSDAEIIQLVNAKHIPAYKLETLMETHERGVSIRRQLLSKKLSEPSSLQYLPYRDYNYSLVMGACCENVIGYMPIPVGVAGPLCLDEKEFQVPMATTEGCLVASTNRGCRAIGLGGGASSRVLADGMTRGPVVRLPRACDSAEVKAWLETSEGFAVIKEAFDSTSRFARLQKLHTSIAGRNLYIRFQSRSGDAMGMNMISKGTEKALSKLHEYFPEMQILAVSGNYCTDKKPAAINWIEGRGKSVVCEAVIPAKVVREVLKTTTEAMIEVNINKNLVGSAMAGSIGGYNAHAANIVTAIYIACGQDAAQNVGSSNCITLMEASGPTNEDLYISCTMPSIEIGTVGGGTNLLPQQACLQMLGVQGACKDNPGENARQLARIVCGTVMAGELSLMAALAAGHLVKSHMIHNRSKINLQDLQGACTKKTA
In short: (§3)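 HMG-CoA reductase kit assay using supplied HMGR enzyme, HMG-CoA substrate, NADPH and assay buffer. Test concentrations were 5, 10, 25, 50 and 100 µM, with % inhibition recorded at each.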

[15] = target: T1, 3-hydroxy-3-methylglutaryl-coenzyme A reductase (Homo sapiens); experiment: Inhibition of HMG-CoA reductase using HMG-CoA as substrate at 10 uM; in short: as §3
[16] = system: Syrian golden hamster; experiment: Antidyslipidemic activity in high fat diet-fed dyslipidemic syrian golden hamster model assessed as decrease in serum total cholesterol level at 25 mg/kg relative to vehicle treated control; format: functional, Mesocricetus auratus; set-up: scale not given: the % may be the effect or the level left; in short: as §2
[17] = system: Syrian golden hamster; experiment: Antidyslipidemic activity in high fat diet-fed dyslipidemic syrian golden hamster model assessed as increase in serum ratio of HDL/total cholesterol level at 25 mg/kg relative to vehicle treated control; format: functional, Mesocricetus auratus; in short: as §2
[18] = system: Syrian golden hamster; experiment: Antidyslipidemic activity in high fat diet-fed dyslipidemic syrian golden hamster model assessed as decrease in serum triglyceride level at 2.5 mg/kg relative to vehicle treated control; format: functional, Mesocricetus auratus; set-up: scale not given: the % may be the effect or the level left; in short: as §2
[19] = system: Syrian golden hamster; experiment: Antidyslipidemic activity in high fat diet-fed dyslipidemic syrian golden hamster model assessed as decrease in serum total cholesterol level at 2.5 mg/kg relative to vehicle treated control; format: functional, Mesocricetus auratus; set-up: scale not given: the % may be the effect or the level left; in short: as §2
[20] = system: Syrian golden hamster; experiment: Antidyslipidemic activity in high fat diet-fed dyslipidemic syrian golden hamster model assessed as increase in serum ratio of HDL/total cholesterol level at 5 mg/kg relative to vehicle treated control; format: functional, Mesocricetus auratus; in short: as §2
[21] = system: Syrian golden hamster; experiment: Antidyslipidemic activity in high fat diet-fed dyslipidemic syrian golden hamster model assessed as decrease in serum LDL level at 25 mg/kg relative to vehicle treated control; format: functional, Mesocricetus auratus; set-up: scale not given: the % may be the effect or the level left; in short: as §2
[22] = target: T1, 3-hydroxy-3-methylglutaryl-coenzyme A reductase (Homo sapiens); experiment: Inhibition of HMG-CoA reductase using HMG-CoA as substrate at 5 uM; in short: as §3
[23] = system: Syrian golden hamster; experiment: Antidyslipidemic activity in high fat diet-fed dyslipidemic syrian golden hamster model assessed as increase in serum ratio of HDL/total cholesterol level at 10 mg/kg relative to vehicle treated control; format: functional, Mesocricetus auratus; in short: as §2
[24] = system: Syrian golden hamster; experiment: Antidyslipidemic activity in high fat diet-fed dyslipidemic syrian golden hamster model assessed as decrease in serum triglyceride level at 10 mg/kg relative to vehicle treated control; format: functional, Mesocricetus auratus; set-up: scale not given: the % may be the effect or the level left; in short: as §2
[25] = target: T1, 3-hydroxy-3-methylglutaryl-coenzyme A reductase (Homo sapiens); experiment: Inhibition of HMG-CoA reductase using HMG-CoA as substrate at 50 uM; in short: as §3
[26] = system: Syrian golden hamster; experiment: Antidyslipidemic activity in high fat diet-fed dyslipidemic syrian golden hamster model assessed as increase in serum ratio of HDL/total cholesterol level at 2.5 mg/kg relative to vehicle treated control; format: functional, Mesocricetus auratus; in short: as §2
[27] = target: T1, 3-hydroxy-3-methylglutaryl-coenzyme A reductase (Homo sapiens); experiment: Inhibition of HMG-CoA reductase using HMG-CoA as substrate at 25 uM; in short: as §3
[28] = system: Syrian golden hamster; experiment: Antidyslipidemic activity in high fat diet-fed dyslipidemic syrian golden hamster model assessed as decrease in serum total cholesterol level at 5 mg/kg relative to vehicle treated control; format: functional, Mesocricetus auratus; set-up: scale not given: the % may be the effect or the level left; in short: as §2

CC(C)c1c(C(=O)Nc2ccccc2)c(-c2ccccc2)c(-c2ccc(F)cc2)n1CC[C@@H](O)C[C@@H](O)CC(=O)O [ATORVASTATIN] gave an Activity [1] of 67%, an Activity [2] of 2% and an Activity [3] of 83%. For the same compound, the Activity [4] was 23% and the Activity [5] was 25%.
In the case of Cc1cc(=O)oc2c3c(ccc12)C(=O)/C(=C/NC1CCCCC1)C=C3C=O, the Activity [6] is reported as 0.3 mM, the Activity [7] is reported as “Non-toxic” and the Activity [1] is reported as 62%. The Activity [2] was 1%, the Activity [3] was 17% and the Activity [4] was 10%. The Activity [5] was 14%.
COc1ccc(CN/C=C2\C=C(C=O)c3c(ccc4c(C)cc(=O)oc34)C2=O)cc1 gave an Activity [8] of 38%, an Activity [9] of 61% and an Activity [10] of 39%. For the same compound, the Activity [6] was 1.36 mM, the Activity [7] was “Non-toxic” and the Activity [11] was 8%. The Activity [12] was 3%, the Activity [1] was 70% and the Activity [2] was 1%. It also gave an Activity [13] of 14%, an inhibition [14] of 63.8% and an inhibition [15] of 34.2%. For the same compound, the Activity [16] was 45%, the Activity [3] was 80% and the Activity [4] was 54%. The Activity [17] was 86%, the Activity [18] was 35% and the Activity [19] was 19%. It also gave an Activity [20] of 26%, an Activity [21] of 19% and an inhibition [22] of 26.1%. The Activity [23] was 71%, the Activity [5] was 47% and the Activity [24] was 58%. For the same compound, the inhibition [25] was 50.1%, the Activity [26] was 18% and the inhibition [27] was 40.3%. It also gave an Activity [28] of 18%.
